Measured values from BindingDB's records for doi:10.1021/jm000911j (Universidad De Valencia, 2000).

Target: Acyl carrier protein,/NADH dehydrogenase [ubiquinone] flavoprotein 1, mitochondrial (Bos taurus, UniProt P25708+P52505)
Experiment: Inhibition of NADH oxidase activity.
Method in brief: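 Beef-heart submitochondrial particles (sonicated frozen-thawed mitochondria), preactivated with 300 µM NADH, assayed at 22 °C in 50 mM potassium phosphate pH 7.4, 1 mM EDTA (0.28 nM complex I). Aerobic oxidation of 75 µM NADH with no added quinone, followed at 340 nm. Ethanolic compound added cumulatively, 5 min on ice per step, ethanol ≤2%. IC50 is the final concentration giving 50% inhibition.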

Sequence of Acyl carrier protein,/NADH dehydrogenase [ubiquinone] flavoprotein 1, mitochondrial (P25708 21-464 limits assumed, other chains not shown): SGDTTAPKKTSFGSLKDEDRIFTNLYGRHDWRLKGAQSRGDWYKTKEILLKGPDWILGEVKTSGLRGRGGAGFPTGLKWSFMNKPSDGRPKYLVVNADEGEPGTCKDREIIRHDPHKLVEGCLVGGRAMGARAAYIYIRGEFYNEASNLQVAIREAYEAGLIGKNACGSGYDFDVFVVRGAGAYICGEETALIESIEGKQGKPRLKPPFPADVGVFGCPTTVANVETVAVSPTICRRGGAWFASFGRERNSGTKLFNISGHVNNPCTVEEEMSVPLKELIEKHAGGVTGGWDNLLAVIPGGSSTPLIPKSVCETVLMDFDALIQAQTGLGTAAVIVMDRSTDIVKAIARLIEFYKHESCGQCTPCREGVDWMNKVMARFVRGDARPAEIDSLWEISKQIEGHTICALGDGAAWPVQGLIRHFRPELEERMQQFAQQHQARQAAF

Compound | IC50 [nM]
CCCCCCCCCCC(N=O)[C@H]1CC[C@@H]([C@@H]2CC[C@H]([C@H](O)CCCCCCCCCCC(CC3=C[C@H](C)OC3=O)N=O)O2)O1 (some centres not stated) [3-{13-Hydroxy-2-hydroxyimino-13-[5'-(1-hydroxyimino-undecyl)-octahydro-[2,2']bifuranyl-5-yl]-tridecyl}-5-methyl-5H-furan-2-one(4,24-didehydroxy-4,24-dihydroxyliminorolliniastatin-1)] | 0.34
CCCCCCCCCC[C@H](O)[C@H]1CC[C@H]([C@H]2CC[C@H]([C@H](O)CCCCC(CCCCCCCC3=C[C@H](C)OC3=O)N=O)O2)O1 (some centres not stated) [10-oxime-guanacone] | 0.34
